In ChEMBL document CHEMBL1124136, “The acylating potential of gamma-lactam antibacterials: base hydrolysis of bicyclic pyrazolidinones” (J Med Chem, 1988):
≈ marks a conversion by molar mass, not a printed value.

What was measured:
[1] = Pseudo-first-order Rate constant for hydrolysis at pH 10; type: ADME; conditions: buffer
Procedure, shortened: (§1)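 Pseudo-first-order loss of parent lactam followed by HPLC at 35 °C. Lactam was 3.6×10^-4 to 1×10^-3 M in aqueous KCl at ionic strength 0.5, with pH held by NaOH on a pH-stat. Values were measured at pH 10 directly, or at pH 9 (×10) or pH 11 (÷10), taking k_obsd as proportional to [OH−].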

Streptococcus pyogenes = test: Minimum inhibitory concentration (MIC), tested against Streptococcus pyogenes C203.; type: functional
Providencia rettgeri = test: Minimum inhibitory concentration (MIC), tested against Providencia rettgeri C24; type: functional
[2] = Rate constant for hydrolysis at pH 9; type: ADME; conditions: buffer
Procedure, shortened: (§2)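 Constant-pH hydrolysis (pH 9 or 11) was run on a pH-stat with NaOH addition, and loss of lactam (3.6×10^-4 to 1×10^-3 M) was followed by HPLC. Ionic strength was 0.5 with KCl. A pseudo-first-order rate constant was obtained from the disappearance time course.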

Klebsiella pneumoniae = test: Minimum inhibitory concentration (MIC), tested against Klebsiella pneumoniae X68; type: functional
[3] = Rate constant for hydrolysis at pH 10; type: ADME; conditions: buffer; procedure, shortened: as §1
[4] = Rate constant for hydrolysis at pH 11; type: ADME; conditions: buffer; procedure, shortened: as §2

SMILES	k [1]	MIC (Streptococcus pyogenes)	MIC (Providencia rettgeri)	k [2]	MIC (Klebsiella pneumoniae)	k [3]	k [4]
CO/N=C(\C(=O)NC1CN2CC(C(C)=O)=C(C(=O)O)N2C1=O)c1csc(N)n1 (stereo unspecified)		0.5 µg/mL (≈ 1.22 µM)	0.25 µg/mL (≈ 0.612 µM)	7.24 h⁻¹	2 µg/mL (≈ 4.9 µM)		
CC1=C(C(=O)O)N2C(=O)[C@@H](NC(=O)[C@H](N)c3ccccc3)[C@H]2SC1 [CEPHALEXIN ANHYDROUS]	0.0685 h⁻¹						
CO/N=C(\C(=O)NC1CN2CC(c3cccs3)=C(C(=O)O)N2C1=O)c1csc(N)n1 (stereo unspecified)		> 128 µg/mL	> 128 µg/mL		> 128 µg/mL	0.19 h⁻¹	
CC(=O)OCC1=C(C(=O)O)N2C(=O)[C@@H](NC(=O)Cc3cccs3)[C@H]2SC1 [CEPHALOTHIN]	0.317 h⁻¹						
C[C@H]1[C@H](NC(=O)/C(=N\OC(C)(C)C(=O)O)c2csc(N)n2)C(=O)N1S(=O)(=O)O [AZTREONAM]	0.4 h⁻¹						
CO/N=C(\C(=O)NC1CN2CC(C(=O)Nc3ccccc3)=C(C(=O)O)N2C1=O)c1csc(N)n1 (stereo unspecified)		1 µg/mL (≈ 2.06 µM)	8 µg/mL (≈ 16.5 µM)	2.33 h⁻¹	32 µg/mL (≈ 65.9 µM)		
CC(C)(O/N=C(\C(=O)N[C@@H]1C(=O)N2C(C(=O)[O-])=C(C[n+]3ccccc3)CS[C@H]12)c1csc(N)n1)C(=O)O [CEFTAZIDIME]	1.3 h⁻¹						

More lines, now with the values ahead:

k [1]	MIC (Streptococcus pyogenes)	MIC (Providencia rettgeri)	k [2]	MIC (Klebsiella pneumoniae)	k [3]	k [4]	SMILES
0.248 h⁻¹							CC1(C)S[C@@H]2[C@H](NC(=O)COc3ccccc3)C(=O)N2[C@H]1C(=O)O [PENICILLIN V]
0.944 h⁻¹							N[C@@H](C(=O)N[C@@H]1C(=O)N2C(C(=O)O)=C(Cl)CS[C@H]12)c1ccccc1.O [CEFACLOR]
	> 128 µg/mL	> 128 µg/mL		> 128 µg/mL	0.146 h⁻¹		CO/N=C(\C(=O)NC1CN2CC(c3ccccc3)=C(C(=O)O)N2C1=O)c1csc(N)n1 (stereo unspecified)
	0.25 µg/mL (≈ 0.562 µM)	0.06 µg/mL (≈ 0.135 µM)	14.8 h⁻¹	0.25 µg/mL (≈ 0.562 µM)			CO/N=C(\C(=O)NC1CN2CC(S(C)(=O)=O)=C(C(=O)O)N2C1=O)c1csc(N)n1 (stereo unspecified)
	4 µg/mL (≈ 9.43 µM)	1 µg/mL (≈ 2.36 µM)	4.74 h⁻¹	8 µg/mL (≈ 18.9 µM)			CO/N=C(\C(=O)NC1CN2CC(C(=O)OC)=C(C(=O)O)N2C1=O)c1csc(N)n1 (stereo unspecified)
	0.5 µg/mL (≈ 1.28 µM)	0.25 µg/mL (≈ 0.639 µM)	17.3 h⁻¹	0.5 µg/mL (≈ 1.28 µM)			CO/N=C(\C(=O)NC1CN2CC(C#N)=C(C(=O)O)N2C1=O)c1csc(N)n1 (stereo unspecified)
	> 128 µg/mL	> 128 µg/mL		> 128 µg/mL		0.0111 h⁻¹	CO/N=C(\C(=O)NC1CN2N(C1=O)C(C(=O)O)=C(C(=O)O)C2(C)C)c1csc(N)n1 (stereo unspecified)
	64 µg/mL (≈ 141 µM)	> 128 µg/mL		> 128 µg/mL	0.769 h⁻¹		CO/N=C(\C(=O)NC1CN2N(C1=O)C(C(=O)O)=C(C(=O)OC)C2(C)C)c1csc(N)n1 (stereo unspecified)
	8 µg/mL (≈ 19.5 µM)	8 µg/mL (≈ 19.5 µM)		64 µg/mL (≈ 156 µM)	0.324 h⁻¹		CO/N=C(\C(=O)NC1CN2CC(C(=O)O)=C(C(=O)O)N2C1=O)c1csc(N)n1 (stereo unspecified)
